Calls of active or inactive are those of the source. The rule behind the calls is not given here.
Tests used:
[1] = Cytotoxicity against human H1299 cells assessed as cell growth inhibition at 5 to 10 uM after 72 hrs by MTT assay; format: functional, NCI-H1299
Summary of the method: (§1)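 Cell lines with constitutive Stat3 phosphorylation (melanoma, NSCLC) exposed to prodrug at 5–10 μM. Percent growth inhibition recorded.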

[2] = target: T1, Signal transducer and activator of transcription 3 (Homo sapiens, UniProt P40763); assay: Inhibition of SH2 domain of Stat3 constitutive phosphorylation at Tyr705 in human MDA-MB-468 cells at 5 uM after 30 mins by Western blotting; format: cell-based
Summary of the method: (§2)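 MDA-MB-468 cells given a single 5 μM prodrug dose and harvested at set times; pTyr705 and total Stat3 by Western blot of 12 μg lysate protein on 8% SDS-PAGE.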

[3] = target: T1, Signal transducer and activator of transcription 3; assay: Inhibition of EGF-induced SH2 domain of Stat3 phosphorylation at Tyr705 in human MDA-MB-468 cells at 5 uM treated 1.5 hrs before EGF challenge measured after 30 mins by Western blotting; format: cell-based
Summary of the method: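 MDA-MB-468 cells pretreated 1.5 h with prodrug (5 μM), then EGF 100 ng/mL for 30 min; lysates split onto three PVDF blots probed for phospho/total Stat3, pSer473/total Akt, and phospho/total Stat5.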

[4] = Cytotoxicity against human NCI-H1819 cells assessed as cell growth inhibition at 5 to 10 uM after 72 hrs by MTT assay; format: functional; summary of the method: as §1
[5] = target: T1, Signal transducer and activator of transcription 3; assay: Inhibition of IL6-induced SH2 domain of Stat3 phosphorylation at Tyr705 in human MeWo cells up to 10 uM treated 1.5 hrs before IL6 challenge measured after 30 mins by Western blotting; format: cell-based
Summary of the method: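 Hey, MeWo and A375 cells (3×10^5/well, RPMI1640, overnight, fresh medium) given increasing prodrug concentrations for 2 h, with IL-6 10 ng/mL during the final 30 min; pStat3 and total Stat3 by Western blot.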

MeWo = assay: Cytotoxicity against human MeWo cells assessed as cell growth inhibition at 5 to 10 uM after 72 hrs by MTT assay; format: functional; summary of the method: as §1
[6] = target: T1, Signal transducer and activator of transcription 3; assay: Inhibition of SH2 domain of Stat3 phosphorylation at Tyr705 in human HCC-827 cells at 5 uM after 4 hrs by Western blotting; format: cell-based
Summary of the method: (§3)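 HCC-827 NSCLC cells treated with 5 μM prodrug and sampled over a time course from 10 min to 24 h; pStat3 by Western blot.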

[7] = target: T1, Signal transducer and activator of transcription 3; assay: Inhibition of SH2 domain of Stat3 phosphorylation at Tyr705 in human HCC-827 cells at 5 uM after 24 hrs by Western blotting; format: cell-based; summary of the method: as §3
[8] = target: T1, Signal transducer and activator of transcription 3; assay: Inhibition of SH2 domain of Stat3 in human MDA-MB-468 cells assessed as reduction of phosphorylated Stat3 level in cell nucleus at 5 uM after 2 hrs by fluorescence immunohistochemical analysis; format: cell-based
Summary of the method: (§4)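 MDA-MB-468 cells on slides treated with 5 μM prodrug or DMSO for 2 h, fixed in 4% paraformaldehyde, permeabilized with 0.5% Triton X-100, blocked in 3% BSA, stained with anti-pTyr705 Stat3 and Alexa Fluor 594 secondary; confocal imaging at fixed microscope settings.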

A549 = assay: Cytotoxicity against human A549 cells assessed as cell growth inhibition at 5 to 10 uM after 72 hrs by MTT assay; format: functional; summary of the method: as §1
[9] = target: T1, Signal transducer and activator of transcription 3; assay: Inhibition of SH2 domain of Stat3 constitutive phosphorylation at Tyr705 in human MDA-MB-468 cells at 0.5 uM after 2 hrs by Western blotting; format: cell-based
Summary of the method: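 MDA-MB-468 cells (4×10^5/well, DMEM 10% FCS, overnight) given prodrug from freshly made 10 mM DMSO stock for 2 h. Lysates in Hepes pH 7.4 Triton buffer with phosphatase/protease inhibitors; 12 μg protein on 8% SDS-PAGE, PVDF, probed for pStat3 Y705 by ECL, then stripped and reprobed for total Stat3.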

[10] = target: T1, Signal transducer and activator of transcription 3; assay: Inhibition of SH2 domain of Stat3 constitutive phosphorylation at Tyr705 in human MDA-MB-468 cells at 5 uM after 8 hrs by Western blotting; format: cell-based; summary of the method: as §2
[11] = target: T1, Signal transducer and activator of transcription 3; assay: Inhibition of constitutive SH2 domain of Stat3 phosphorylation at Tyr705 in human SKOV3-ip cells at 1 uM measured after 2 hrs by Western blotting
MCF7 = assay: Cytotoxicity against human MCF7 cells after 72 hrs by SRB assay; format: functional, cell-based; settings: MCF7, 72 h
Summary of the method: (§5)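 Cancer cell lines (MCF-7, SKOV3-ip, HCC-827) dosed daily with prodrug for three days; viability by SRB assay.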

[12] = target: T1, Signal transducer and activator of transcription 3; assay: Inhibition of SH2 domain of Stat3 constitutive phosphorylation at Tyr705 in human MDA-MB-468 cells at 5 uM after 2 hrs by fluorescence immunohistochemical analysis; format: cell-based; summary of the method: as §4
[13] = target: RAC-alpha serine/threonine-protein kinase (Homo sapiens) (UniProt P31749); assay: Inhibition of Akt phosphorylation at Ser473 in human HCC-827 cells at 5 uM after up to 24 hrs by Western blotting; format: cell-based
[14] = Cytotoxicity against human HCC827 cells after 72 hrs by SRB assay; format: functional, cell-based; settings: HCC827, 72 h; summary of the method: as §5
[15] = target: T2, Signal transducer and activator of transcription 1-alpha/beta (Homo sapiens) (UniProt P42224); assay: Inhibition of IFN-gamma-induced Stat1 phosphorylation at Tyr701 in human MDA-MB-468 cells treated 1.5 hrs before IFN-gamma challenge measured after 30 mins by Western blotting; format: cell-based
T2 sequence (whole entry): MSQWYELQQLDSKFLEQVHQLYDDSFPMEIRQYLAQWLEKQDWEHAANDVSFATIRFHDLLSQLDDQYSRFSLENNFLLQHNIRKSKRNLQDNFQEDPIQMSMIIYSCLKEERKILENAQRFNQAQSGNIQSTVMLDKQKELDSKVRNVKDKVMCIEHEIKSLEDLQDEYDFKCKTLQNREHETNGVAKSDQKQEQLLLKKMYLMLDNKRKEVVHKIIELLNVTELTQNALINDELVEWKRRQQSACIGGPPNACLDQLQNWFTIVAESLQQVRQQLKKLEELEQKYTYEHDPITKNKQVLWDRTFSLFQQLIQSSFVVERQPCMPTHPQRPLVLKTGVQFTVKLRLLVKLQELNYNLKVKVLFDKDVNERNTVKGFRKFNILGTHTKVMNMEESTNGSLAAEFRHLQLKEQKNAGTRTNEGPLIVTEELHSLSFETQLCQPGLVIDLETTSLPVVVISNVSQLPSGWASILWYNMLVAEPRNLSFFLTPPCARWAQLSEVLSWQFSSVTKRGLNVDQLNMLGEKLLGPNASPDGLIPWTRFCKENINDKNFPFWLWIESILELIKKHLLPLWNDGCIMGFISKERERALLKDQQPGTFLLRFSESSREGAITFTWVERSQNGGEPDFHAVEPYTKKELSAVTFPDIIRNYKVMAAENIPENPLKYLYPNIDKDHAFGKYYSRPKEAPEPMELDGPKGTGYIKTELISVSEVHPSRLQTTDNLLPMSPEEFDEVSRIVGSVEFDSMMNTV
Summary of the method: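 MDA-MB-468 cells exposed to rising prodrug concentrations for 1.5 h, then interferon γ 25 ng/mL for 30 min; Western blot for pTyr701 and total Stat1.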

T1 sequence (P40763 whole entry, the tested form may be a part): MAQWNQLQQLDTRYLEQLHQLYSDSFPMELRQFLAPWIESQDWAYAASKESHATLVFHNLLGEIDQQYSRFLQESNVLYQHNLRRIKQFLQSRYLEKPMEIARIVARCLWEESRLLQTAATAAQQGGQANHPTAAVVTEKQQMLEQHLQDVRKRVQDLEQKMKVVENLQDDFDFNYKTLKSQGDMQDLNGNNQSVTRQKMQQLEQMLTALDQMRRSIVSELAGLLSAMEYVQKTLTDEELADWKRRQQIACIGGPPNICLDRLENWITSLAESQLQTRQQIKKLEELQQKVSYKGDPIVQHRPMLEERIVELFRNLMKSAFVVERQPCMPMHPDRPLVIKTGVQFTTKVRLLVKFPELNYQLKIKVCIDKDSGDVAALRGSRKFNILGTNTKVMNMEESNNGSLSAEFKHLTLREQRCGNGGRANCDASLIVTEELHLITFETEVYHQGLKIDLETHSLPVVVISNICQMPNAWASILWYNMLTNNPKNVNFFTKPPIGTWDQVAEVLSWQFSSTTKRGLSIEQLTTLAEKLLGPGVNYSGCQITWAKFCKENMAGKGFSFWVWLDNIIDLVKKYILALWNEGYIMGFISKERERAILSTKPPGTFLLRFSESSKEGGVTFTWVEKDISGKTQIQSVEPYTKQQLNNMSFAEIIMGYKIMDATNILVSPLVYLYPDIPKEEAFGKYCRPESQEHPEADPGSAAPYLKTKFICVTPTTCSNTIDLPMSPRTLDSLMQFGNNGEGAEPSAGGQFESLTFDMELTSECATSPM
Chain of RAC-alpha serine/threonine-protein kinase (Homo sapiens) (P31749 whole entry): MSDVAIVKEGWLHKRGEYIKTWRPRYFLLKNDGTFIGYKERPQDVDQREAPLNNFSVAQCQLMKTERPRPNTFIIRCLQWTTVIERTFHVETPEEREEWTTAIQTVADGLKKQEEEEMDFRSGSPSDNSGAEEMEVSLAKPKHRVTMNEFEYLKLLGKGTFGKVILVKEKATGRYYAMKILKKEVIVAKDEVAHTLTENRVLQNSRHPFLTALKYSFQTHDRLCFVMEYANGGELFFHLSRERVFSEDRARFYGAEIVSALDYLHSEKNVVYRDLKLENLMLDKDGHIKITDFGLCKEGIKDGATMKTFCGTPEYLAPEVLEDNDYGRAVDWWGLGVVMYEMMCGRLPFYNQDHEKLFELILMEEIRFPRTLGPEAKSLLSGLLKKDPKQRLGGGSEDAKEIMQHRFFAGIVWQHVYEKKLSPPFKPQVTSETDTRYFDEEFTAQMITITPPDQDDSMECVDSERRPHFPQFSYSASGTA

inhibition [2]: Active
inhibition [3]: Active
inhibition [5]: Active
inhibition [6]: Active
inhibition [7]: Active
inhibition [8]: Active
inhibition [9]: Active
inhibition [10]: Active
inhibition [11]: Active
inhibition [12]: Active
inhibition [13]: inactive
inhibition [15]: Dose-dependent effect
SMILES: C/C(=C\C(=O)N[C@H]1CCc2cccc3c2N(C1=O)[C@H](C(=O)N[C@H](C)CCC(N)=O)C3)c1ccc(C(F)(F)P(=O)(OCOC(=O)C(C)(C)C)OCOC(=O)C(C)(C)C)cc1
growth inhibition (GI) [1]: <20%
growth inhibition (GI) [4]: <20%
growth inhibition (GI) (MeWo): <20%
growth inhibition (GI) (A549): <20%
IC50 (MCF7): > 30 µM
IC50 [14]: > 30 µM
